Results taken from ChEMBL document CHEMBL1126276, “Synthesis and antimalarial properties of 1-imino derivatives of 7-chloro-3-substituted-3,4-dihydro-1,9(2H,10H)-acridinediones and related structures” (J Med Chem, 1992).

Assays:
Plasmodium berghei [1] = assay: Antimalarial activity was measured against mice (Mus musculus) infected with Plasmodium berghei by subcutaneous administration of 40 mg/kg dose; assay type: organism-based; design: dose 40 mg/kg, route subcutaneous; conditions: in vivo, sc
In short: (§1)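 […] in mice infected with a normal drug-sensitive P. berghei strain. Compound dissolved or suspended in sesame or peanut oil, given as a single subcutaneous dose 72 h postinfection.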

Plasmodium berghei [2] = assay: Antimalarial activity was measured against mice (Mus musculus) infected with Plasmodium berghei by subcutaneous administration of 160 mg/kg dose; assay type: organism-based; design: dose 160 mg/kg, route subcutaneous; conditions: in vivo, sc; in short: as §1
Plasmodium berghei [3] = assay: Antimalarial activity was measured against mice (Mus musculus) infected with Plasmodium berghei by subcutaneous administration of 640 mg/kg dose; assay type: organism-based; design: dose 640 mg/kg, route subcutaneous; conditions: in vivo, sc; in short: as §1
Plasmodium berghei [4] = assay: (§2) Antimalarial activity in Plasmodium berghei infected mice (Mus musculus) after 10 mg/kg subcutaneous dose; assay type: functional
In short: (§3)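 Normal drug-sensitive P. berghei strain in mice. Compound dissolved or suspended in sesame or peanut oil, given parenterally as a single subcutaneous dose 72 h postinfection.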

Plasmodium berghei [5] = assay: Antimalarial activity in Plasmodium berghei infected mice (Mus musculus) after subcutaneous 640 mg/kg dose; assay type: functional; in short: as §3
Plasmodium berghei [6] = assay: Antimalarial activity in Plasmodium berghei infected mice (Mus musculus) after subcutaneous 160 mg/kg dose; assay type: functional; in short: as §3
Plasmodium berghei [7] = assay: (§4) Antimalarial activity in Plasmodium berghei infected mice (Mus musculus) after 80 mg/kg subcutaneous dose; assay type: functional; in short: as §3
Plasmodium berghei [8] = assay: (§5) Antimalarial activity in Plasmodium berghei infected mice (Mus musculus) after 20 mg/kg subcutaneous dose; assay type: functional; in short: as §3
Plasmodium berghei [9] = assay: (§6) Antimalarial activity in Plasmodium berghei infected mice (Mus musculus) after 40 mg/kg subcutaneous dose; assay type: functional; in short: as §3
Plasmodium berghei [10] = assay: Antimalarial activity in Plasmodium berghei infected mice (Mus musculus) after subcutaneous 320 mg/kg dose; assay type: functional; in short: as §3
Plasmodium berghei [11] = assay: Antimalarial activity Plasmodium berghei infected mice (Mus musculus) after 640 mg/kg subcutaneous dose; assay type: functional; in short: as §1
Plasmodium berghei [12] = assay: Antimalarial activity was measured against mice (Mus musculus) infected with Plasmodium berghei by subcutaneous administration of 80 mg/kg dose; assay type: organism-based; design: dose 80 mg/kg, route subcutaneous; conditions: in vivo, sc; in short: as §1
Plasmodium berghei [13] = assay: as §5; assay type: functional; in short: as §1; remark: listed apart in the source
Plasmodium berghei [14] = assay: Antimalarial activity was measured against mice (Mus musculus) infected with Plasmodium berghei by subcutaneous administration of 320 mg/kg dose; assay type: organism-based; design: dose 320 mg/kg, route subcutaneous; conditions: in vivo, sc; in short: as §1
Plasmodium berghei [15] = assay: as §6; assay type: functional; in short: as §1; remark: listed apart in the source
Plasmodium berghei [16] = assay: Antimalarial activity was measured against mice (Mus musculus) infected with Plasmodium berghei by subcutaneous administration of 20 mg/kg dose; assay type: organism-based; design: dose 20 mg/kg, route subcutaneous; conditions: in vivo, sc; in short: as §1
Plasmodium berghei [17] = assay: Antimalarial activity in Plasmodium berghei infected mice (Mus musculus) after 320 mg/kg subcutaneous dose; assay type: functional; in short: as §1
Plasmodium berghei [18] = assay: as §4; assay type: functional; in short: as §1; remark: listed apart in the source
Plasmodium berghei [19] = assay: Antimalarial activity in Plasmodium berghei infected mice (Mus musculus) after 640 mg/kg subcutaneous dose; assay type: functional; in short: as §1
Plasmodium berghei [20] = assay: Antimalarial activity in Plasmodium berghei infected mice (Mus musculus) after 160 mg/kg subcutaneous dose; assay type: functional; in short: as §1
Plasmodium berghei [21] = assay: (§7) Antimalarial activity in Plasmodium berghei infected mice (Mus musculus) after 5 mg/kg subcutaneous dose; assay type: functional; in short: as §3
Plasmodium berghei [22] = assay: as §7; assay type: functional; in short: as §1; remark: listed apart in the source
Plasmodium berghei [23] = assay: as §2; assay type: functional; in short: as §1; remark: listed apart in the source

Row | Structure (SMILES) | No. of toxic deaths (Plasmodium berghei [1]) | No. of toxic deaths (Plasmodium berghei [2]) | No. of toxic deaths (Plasmodium berghei [3]) | No. of cured mice (Plasmodium berghei [5]) | No. of cured mice (Plasmodium berghei [6]) | No. of cured mice (Plasmodium berghei [7]) | No. of cured mice (Plasmodium berghei [8]) | No. of cured mice (Plasmodium berghei [9]) | No. of cured mice (Plasmodium berghei [10]) | No. of toxic deaths (Plasmodium berghei [12]) | Delta mean survival time (Plasmodium berghei [13]) | No. of toxic deaths (Plasmodium berghei [14]) | Delta mean survival time (Plasmodium berghei [15]) | also measured
1 | CN(C)CCC/N=C1\CC2(CCCCC2)Cc2c1c(=O)c1cc(Cl)ccc1n2O | 5 | 5 | 5 | – | – | – | – | – | – | – | – | – | – | –
2 | CCN(CC)CC/N=C1\CC(c2ccc(Cl)cc2Cl)Cc2nc3ccc(Cl)cc3c(O)c21 (configuration not stated) | – | – | – | 5 | 5 | 5 | 5 | 5 | 5 | – | – | – | – | No. of cured mice (Plasmodium berghei [4]): 5
3 | CCN(CC)CCCC(C)/N=C1\CC(c2ccc(C(F)(F)F)cc2)Cc2nc3ccc(Cl)cc3c(O)c21 (configuration not stated) | – | – | – | 2 | 5 | 4 | 3 | 5 | 3 | 1 | 10.8 | 2 | – | Delta mean survival time (Plasmodium berghei [11]): 3.3
4 | CCCCNC(CC)C/N=C1\CC(c2ccc(Cl)cc2Cl)Cc2nc3ccc(Cl)cc3c(O)c21 (configuration not stated) | – | – | – | 5 | 5 | 5 | 5 | 5 | 5 | – | – | – | – | No. of cured mice (Plasmodium berghei [4]): 4
5 | CN(C)CCC/N=C1\CC(c2ccc(Cl)cc2Cl)Cc2nc3c(Cl)cccc3c(O)c21 (configuration not stated) | 1 | 5 | 5 | – | – | – | – | – | – | 4 | 0 | 5 | 0.5 | –
6 | CCCC/N=C1\CC(c2ccc(Cl)c(Cl)c2)Cc2nc3ccc(Cl)cc3c(O)c21 (configuration not stated) | 4 | 5 | 1 | – | – | – | – | – | – | 3 | – | – | – | Delta mean survival time (Plasmodium berghei [11]): 2.5; No. of toxic deaths (Plasmodium berghei [16]): 5; Delta mean survival time (Plasmodium berghei [17]): 1.2; Delta mean survival time (Plasmodium berghei [18]): 1.5
7 | Oc1c2c(nc3ccc(Cl)cc13)CC(c1ccc(Cl)cc1Cl)C/C2=N\CCCN1CCCC1 (configuration not stated) | – | – | – | 5 | 5 | 5 | 4 | 5 | 5 | – | 22.9 | – | – | No. of cured mice (Plasmodium berghei [4]): 1
8 | CCN(CC)CCCC/N=C1\CC(c2ccc(Cl)cc2Cl)Cc2nc3ccc(Cl)cc3c(O)c21 (configuration not stated) | – | – | – | 5 | 5 | 5 | 5 | 5 | 5 | – | – | – | – | No. of cured mice (Plasmodium berghei [4]): 2
9 | CCN(CC)CCC/N=C1\CC(c2ccc(C(F)(F)F)cc2)Cc2c1c(=O)c1cc(Cl)ccc1n2O (configuration not stated) | – | 3 | 5 | – | 2 | 2 | 2 | 3 | 2 | 3 | 10.1 | 3 | 16.8 | –
10 | CN(C)CCC/N=C1\CC(c2ccc(Cl)cc2Cl)Cc2nc3cc(Cl)ccc3c(O)c21 (configuration not stated) | – | – | – | 3 | 4 | – | – | 1 | 5 | – | 2.8 | – | 6.3 | No. of toxic deaths (Plasmodium berghei [19]): 2; Delta mean survival time (Plasmodium berghei [18]): 12; Delta mean survival time (Plasmodium berghei [20]): 13.8
11 | O=c1c2c(n(O)c3ccc(Cl)cc13)CC(c1cccc(C(F)(F)F)c1)C/C2=N\CCCCN1CCCC1 (configuration not stated) | 3 | 5 | 5 | – | – | – | – | – | – | – | – | 4 | 4.6 | Delta mean survival time (Plasmodium berghei [17]): 0.5; Delta mean survival time (Plasmodium berghei [18]): 3.7
12 | O=C1CC(c2ccc(C(F)(F)F)cc2)Cc2c1c(=O)c1cc(Cl)c(F)cc1n2O (configuration not stated) | 5 | 5 | 5 | – | – | – | – | – | – | 5 | 9 | 5 | – | –
13 | CN(C)CCC/N=C1\CC(c2ccc(C(F)(F)F)cc2)Cc2nc3ccccc3c(O)c21 (configuration not stated) | 5 | 5 | 5 | – | – | – | – | – | – | – | 5.3 | – | – | No. of toxic deaths (Plasmodium berghei [16]): 1
14 | C=CCNCC/N=C1\CC(c2ccc(C(F)(F)F)cc2)Cc2c1c(=O)c1cc(Cl)ccc1n2O (configuration not stated) | – | – | 5 | – | 5 | 1 | – | 2 | – | 3 | 7.8 | 5 | 8.4 | –
15 | CN(C)CCC/N=C1\CC(c2ccc(C(F)(F)F)cc2)Cc2nc3cc(Cl)ccc3c(O)c21 (configuration not stated) | 3 | 5 | 5 | – | – | – | – | – | – | 3 | 2.1 | 5 | 5.4 | Delta mean survival time (Plasmodium berghei [18]): 6.4
16 | O=C1CC(c2ccc(Cl)cc2Cl)Cc2nc3c(Cl)cccc3c(O)c21 (configuration not stated) | 1 | 2 | 4 | – | – | – | – | – | – | 1 | 0.3 | 2 | 1.3 | Delta mean survival time (Plasmodium berghei [11]): 2; No. of toxic deaths (Plasmodium berghei [16]): 1; Delta mean survival time (Plasmodium berghei [17]): 4; Delta mean survival time (Plasmodium berghei [18]): 5.3; Delta mean survival time (Plasmodium berghei [20]): 1.3
17 | CCn1c2c(c(=O)c3cc(Cl)ccc31)C(=O)CC(c1ccc(C(F)(F)F)cc1)C2 (configuration not stated) | 2 | 2 | 1 | – | – | – | – | – | – | – | – | – | 0 | Delta mean survival time (Plasmodium berghei [11]): 0; Delta mean survival time (Plasmodium berghei [20]): 0
18 | COc1ccccc1C1C/C(=N\CCCN(C)C)c2c(n(O)c3ccc(Cl)cc3c2=O)C1 (configuration not stated) | 1 | 5 | 5 | – | – | – | – | – | – | – | – | – | 0.3 | –
19 | CCN(CC)CC/N=C1\CC(c2ccc(C(F)(F)F)cc2)Cc2c1c(=O)c1cc(Cl)ccc1n2O (configuration not stated) | – | 1 | 2 | 3 | 4 | 5 | 1 | 2 | 4 | – | 10.5 | 1 | 10.8 | –
20 | CN(C)CCC/N=C1\CC(c2ccccc2Cl)Cc2c1c(=O)c1cc(Cl)ccc1n2O (configuration not stated) | 2 | 1 | 5 | – | – | – | – | – | – | – | – | – | 3 | Delta mean survival time (Plasmodium berghei [20]): 4
21 | OCCN(CCO)CCC/N=C1\CC(c2ccc(Cl)cc2Cl)Cc2nc3ccc(Cl)cc3c(O)c21 (configuration not stated) | – | – | – | 5 | 5 | 5 | 4 | 4 | 5 | – | 10.9 | – | 10.9 | No. of cured mice (Plasmodium berghei [4]): 1
22 | CN(C)CCC/N=C1\CC(c2ccc(Cl)cc2Cl)Cc2nc3ccc(Cl)cc3c(O)c21 (configuration not stated) | – | – | – | 5 | 5 | 5 | 5 | 5 | 5 | – | – | – | – | No. of cured mice (Plasmodium berghei [21]): 1; No. of cured mice (Plasmodium berghei [4]): 3; Delta mean survival time (Plasmodium berghei [22]): 7.4; Delta mean survival time (Plasmodium berghei [23]): 13.6
23 | O=c1c2c(n(O)c3ccc(Cl)cc13)CC(c1cccc(C(F)(F)F)c1)C/C2=N\CCCCCN1CCCC1 (configuration not stated) | 4 | 5 | 5 | – | – | – | – | – | – | – | – | – | 0.6 | –
